# Experiments:
# DNA gyrase [1] = biological target: DNA gyrase (Staphylococcus aureus, UniProt P0A0K8+P20831, D83N); experiment: Inhibition of Staphylococcus aureus DNA Gyrase D83N mutant assessed as reduction in supercoiling pBR322 DNA by measuring relaxation by bromophenol blue staining based TAE gel method
# [2] = biological target: Acetylcholinesterase (Homo sapiens) (UniProt P22303); experiment: Inhibition of human recombinant acetylcholinesterase receptor expressed in HEK293 cells at 100 uM by spectrophotometry; format: cell-based
# Topoisomerase IV = Topoisomerase IV (Staphylococcus aureus, UniProt P0C1S7+P0C1U9); experiment: Inhibition of Staphylococcus aureus topoisomerase IV decatenation activity using kDNA as substrate by ethidium bromide/bromophenol blue staining based agarose gel electrophoresis analysis; format: protein-complex assay
# Enterococcus faecalis = experiment: Antibacterial activity against vancomycin-resistant Enterococcus faecalis by CLSI method; format: functional
# Staphylococcus aureus [3] = experiment: Antibacterial activity against methicillin-resistant Staphylococcus aureus ATCC 33591 infected in iv dosed CD1 mouse model of septicemia assessed as mouse survival at 1 to 10 mg/kg, iv administered 0.5 to 3.5 hrs post injection measured for 7 days relative to control; format: functional; conditions: dose 1-10 mg/kg, time 7 day
# Summary of the method: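 Female CD-1 mice (18–20 g), in groups of six, were infected IP with 1.3 × 10^8 CFU MRSA ATCC 33591 suspended in 8% hog gastric mucin (pH 7.5). Compound was given as the methanesulfonate salt in 5% DMSO/water for injection, by IV tail vein at 0.5, 1.5, 2.5 and 3.5 h post infection. Dose levels were 1, 5, 10, 25 and 50 mg/kg/dose. Survival was followed for 7 days against untreated infection controls.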
# Staphylococcus aureus [4] = experiment: Antibacterial activity against Staphylococcus aureus ATCC 29213 by CLSI method; format: functional
# Kv4.3 (KCND3) = Kv4.3 (KCND3) (Homo sapiens, UniProt Q9UK17); experiment: Inhibition of recombinant human Kv4.3 expressed in human HEK293 cells at 100 uM measured at peak current by automated Qpatch clamp assay relative to control; format: ADME, cell-based; conditions: HEK293 cells expressing recombinant human Kv4.3
# THP-1 = experiment: Cytotoxicity against human THP-1 cells; format: cell-based
# Summary of the method: (§1)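 THP-1, HepG2 and HeLa cells were exposed to compound from 128 to 0.0625 μg/mL. IC50 was obtained by nonlinear regression of the inhibition curves.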
# Cytochrome P450 1A2 = Cytochrome P450 1A2 (Homo sapiens, UniProt P05177); experiment: Inhibition of CYP1A2 (unknown origin); format: ADME
# Cav1.2 = Cav1.2 (Homo sapiens, UniProt Q13936); experiment: Inhibition of recombinant human Cav1.2 expressed in human HEK293 cells at 100 uM measured at peak current by automated Qpatch clamp assay relative to control; format: ADME, cell-based; conditions: HEK293 cells expressing recombinant human Cav1.2
# DNA gyrase [5] = biological target: DNA gyrase (Staphylococcus aureus, UniProt P0A0K8+P20831); experiment: Inhibition of Staphylococcus aureus Gyrase supercoiling activity assessed as reduction in supercoiling pBR322 DNA by measuring relaxation by bromophenol blue staining based TAE gel method; format: protein-complex assay
# [6] = biological target: 5-hydroxytryptamine receptor 2B (Homo sapiens) (UniProt P41595); experiment: Displacement of [3H]Lysergic acid diethylamide from human recombinant 5HT2B receptor expressed in CHO-K1 cells at 100 uM by radioligand binding assay; format: cell-based
# hERG (KCNH2) = hERG (KCNH2) (Homo sapiens, UniProt Q12809); experiment: Inhibition of recombinant human ERG expressed in CHO-K1 cells at 100 uM at -80 mV holding potential tail current by automated Qpatch clamp assay relative to control; format: ADME, cell-based; conditions: CHO-K1 cells expressing recombinant human ERG
# Escherichia coli = experiment: Antibacterial activity against Escherichia coli isolates by CLSI method; format: functional
# [7] = biological target: DNA gyrase (Staphylococcus aureus) (UniProt P0A0K8+P20831); experiment: Inhibition of Staphylococcus aureus DNA Gyrase assessed as reduction in supercoiling pBR322 DNA by measuring induction of single strand breaks by ethidium bromide staining based agarose gel electrophoresis; format: protein-complex assay; conditions: dose 1-100 µM
# Summary of the method: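 Gyrase-mediated cleavage of negatively supercoiled pBR322 ran for 30 min at 37 °C with compound at 0.5–200 μM. Single- and double-strand break products were quantified from gel lane fluorescence, corrected for differential emission of supercoiled versus linear DNA.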
# [8] = Growth inhibition of human K/VP.5 cells incubated for 48 hrs by NBTI cell counting analysis; format: functional; conditions: K562, 48 h
# [9] = Oral bioavailability in ICR (CD-1) mouse at 50 mg/kg measured up to 1440 mins by LC-MS/MS analysis; format: ADME, organism-based; conditions: in vivo
# Summary of the method: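 Male ICR (CD-1) mice, 22 ± 2 g, given free base in DMSO/Solutol HS-15/0.9% NaCl (5/5/90) at 50 mg/kg PO or 10 mg/kg IV. Three mice per timepoint, 8 timepoints. Plasma taken by cardiac puncture at 10–1440 min (PO) or 3–1440 min (IV). Measured by LC-MS/MS, with parameters from noncompartmental analysis.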
# HepG2 = experiment: Cytotoxicity against human HepG2 cells; format: cell-based; summary of the method: as §1
# CYP2C9 = CYP2C9 (Homo sapiens, UniProt P11712); experiment: Inhibition of CYP2C9 (unknown origin) at 10 uM relative to control; format: ADME
# CYP2D6 = CYP2D6 (Homo sapiens, UniProt P10635); experiment: Inhibition of CYP2D6 (unknown origin) at 10 uM relative to control; format: ADME
# Enterobacter cloacae = experiment: Antibacterial activity against Enterobacter cloacae isolates by CLSI method; format: functional
# Pseudomonas aeruginosa = experiment: Antibacterial activity against Pseudomonas aeruginosa isolates by CLSI method; format: functional
# [10] = Permeability of the compound from apical to basolateral side in human Caco-2 cells; format: ADME, cell-based; conditions: read-out: permeability
# CYP2B6 = CYP2B6 (Homo sapiens, UniProt P20813); experiment: Inhibition of CYP2B6 (unknown origin) at 10 uM relative to control; format: ADME
# [11] = Permeability of the compound from basolateral to apical side in human Caco-2 cells; format: ADME, cell-based; conditions: read-out: permeability
# Summary of the method: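 Run at RTI International. Covers plasma protein binding (mouse, human; percent free), CACO-2 permeability and efflux, and microsomal stability (mouse and human microsomes) giving half-life.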
# Staphylococcus aureus [12] = experiment: Antibacterial activity against Staphylococcus aureus 3527 by CLSI method; format: functional
# Staphylococcus aureus [13] = experiment: Antibacterial activity against cystic fibrosis isolate Staphylococcus aureus by CLSI method; format: functional
# Cytochrome P450 2D6 = Cytochrome P450 2D6 (Homo sapiens, UniProt P10635); experiment: Inhibition of CYP2D6 (unknown origin); format: ADME
# Cytochrome P450 2C19 = Cytochrome P450 2C19 (Homo sapiens, UniProt P33261); experiment: Inhibition of CYP2C19 (unknown origin); format: ADME
# Klebsiella pneumoniae = experiment: Antibacterial activity against Klebsiella pneumoniae isolates by CLSI method; format: functional
# Staphylococcus aureus [14] = experiment: Antibacterial activity against methicillin-resistant Staphylococcus aureus ATCC 33591 infected in iv dosed CD1 mouse model of septicemia assessed as mouse survival at 25 to 50 mg/kg, iv administered 0.5 to 3.5 hrs post injection measured for 7 days relative to control; format: functional; conditions: dose 25-50 mg/kg; time 7 day
# [15] = Kinetic solubility of the compound at pH 7.4 buffer; format: physicochemical; conditions: read-out: Kinetic_solubility
# Summary of the method: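 Kinetic aqueous solubility was measured in buffer at pH 7.4.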
# CYP2B6, sequence (P20813 whole entry): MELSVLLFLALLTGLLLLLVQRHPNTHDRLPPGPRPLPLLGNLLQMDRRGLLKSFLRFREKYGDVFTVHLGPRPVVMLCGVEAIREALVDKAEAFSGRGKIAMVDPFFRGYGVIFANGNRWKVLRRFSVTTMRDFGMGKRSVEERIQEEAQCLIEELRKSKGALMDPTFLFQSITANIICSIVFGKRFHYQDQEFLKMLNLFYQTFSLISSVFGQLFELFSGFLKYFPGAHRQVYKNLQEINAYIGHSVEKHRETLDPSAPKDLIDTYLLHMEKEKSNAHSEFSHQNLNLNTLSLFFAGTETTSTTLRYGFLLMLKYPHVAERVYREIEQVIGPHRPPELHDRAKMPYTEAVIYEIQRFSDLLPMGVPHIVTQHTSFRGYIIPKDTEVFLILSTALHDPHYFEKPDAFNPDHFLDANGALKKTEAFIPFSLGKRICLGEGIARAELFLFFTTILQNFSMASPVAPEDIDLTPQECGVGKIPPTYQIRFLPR
# hERG (KCNH2), sequence (Q12809 whole entry): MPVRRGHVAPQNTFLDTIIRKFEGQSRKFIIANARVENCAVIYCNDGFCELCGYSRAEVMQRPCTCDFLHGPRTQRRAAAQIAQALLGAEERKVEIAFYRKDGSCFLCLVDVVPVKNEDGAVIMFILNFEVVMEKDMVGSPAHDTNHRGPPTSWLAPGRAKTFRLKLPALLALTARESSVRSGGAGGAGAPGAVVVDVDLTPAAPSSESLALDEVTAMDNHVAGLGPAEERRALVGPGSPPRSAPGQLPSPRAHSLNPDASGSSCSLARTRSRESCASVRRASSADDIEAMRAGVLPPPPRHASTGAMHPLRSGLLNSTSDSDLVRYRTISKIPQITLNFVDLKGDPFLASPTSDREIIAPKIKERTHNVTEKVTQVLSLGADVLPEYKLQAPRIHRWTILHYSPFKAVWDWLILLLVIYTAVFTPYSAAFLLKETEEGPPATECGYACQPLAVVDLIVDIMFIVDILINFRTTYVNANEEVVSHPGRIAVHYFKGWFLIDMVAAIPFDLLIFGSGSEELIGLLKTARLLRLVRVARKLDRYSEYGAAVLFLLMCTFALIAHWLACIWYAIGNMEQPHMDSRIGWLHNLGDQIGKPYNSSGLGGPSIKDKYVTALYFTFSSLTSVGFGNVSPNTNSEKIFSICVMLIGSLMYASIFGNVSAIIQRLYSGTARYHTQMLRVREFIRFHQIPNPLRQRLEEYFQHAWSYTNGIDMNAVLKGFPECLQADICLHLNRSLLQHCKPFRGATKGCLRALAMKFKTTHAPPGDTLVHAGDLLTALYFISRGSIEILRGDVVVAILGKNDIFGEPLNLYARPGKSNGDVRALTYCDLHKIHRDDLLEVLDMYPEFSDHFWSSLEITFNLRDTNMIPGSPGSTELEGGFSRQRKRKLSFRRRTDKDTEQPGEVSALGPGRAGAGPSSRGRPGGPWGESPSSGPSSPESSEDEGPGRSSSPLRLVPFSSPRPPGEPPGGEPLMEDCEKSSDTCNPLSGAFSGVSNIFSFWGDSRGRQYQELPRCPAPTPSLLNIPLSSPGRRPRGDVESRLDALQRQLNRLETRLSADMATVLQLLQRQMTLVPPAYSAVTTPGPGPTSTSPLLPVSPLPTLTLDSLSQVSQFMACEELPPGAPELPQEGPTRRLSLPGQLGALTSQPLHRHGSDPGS
# 5-hydroxytryptamine receptor 2B (Homo sapiens), sequence (P41595 whole entry): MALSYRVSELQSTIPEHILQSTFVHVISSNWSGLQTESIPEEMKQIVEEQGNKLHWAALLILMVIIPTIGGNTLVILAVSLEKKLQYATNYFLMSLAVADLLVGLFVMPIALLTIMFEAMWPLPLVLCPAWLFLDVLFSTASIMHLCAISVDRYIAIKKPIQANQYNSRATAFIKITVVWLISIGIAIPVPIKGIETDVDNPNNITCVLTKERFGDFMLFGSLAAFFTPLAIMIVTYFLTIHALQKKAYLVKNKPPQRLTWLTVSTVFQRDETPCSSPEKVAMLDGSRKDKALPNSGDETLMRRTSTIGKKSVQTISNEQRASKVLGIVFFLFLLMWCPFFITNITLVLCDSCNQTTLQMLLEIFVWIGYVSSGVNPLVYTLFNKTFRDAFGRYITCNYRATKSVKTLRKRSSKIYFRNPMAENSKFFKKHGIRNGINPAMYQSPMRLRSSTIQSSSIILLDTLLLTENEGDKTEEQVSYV
# Kv4.3 (KCND3), sequence (Q9UK17 whole entry): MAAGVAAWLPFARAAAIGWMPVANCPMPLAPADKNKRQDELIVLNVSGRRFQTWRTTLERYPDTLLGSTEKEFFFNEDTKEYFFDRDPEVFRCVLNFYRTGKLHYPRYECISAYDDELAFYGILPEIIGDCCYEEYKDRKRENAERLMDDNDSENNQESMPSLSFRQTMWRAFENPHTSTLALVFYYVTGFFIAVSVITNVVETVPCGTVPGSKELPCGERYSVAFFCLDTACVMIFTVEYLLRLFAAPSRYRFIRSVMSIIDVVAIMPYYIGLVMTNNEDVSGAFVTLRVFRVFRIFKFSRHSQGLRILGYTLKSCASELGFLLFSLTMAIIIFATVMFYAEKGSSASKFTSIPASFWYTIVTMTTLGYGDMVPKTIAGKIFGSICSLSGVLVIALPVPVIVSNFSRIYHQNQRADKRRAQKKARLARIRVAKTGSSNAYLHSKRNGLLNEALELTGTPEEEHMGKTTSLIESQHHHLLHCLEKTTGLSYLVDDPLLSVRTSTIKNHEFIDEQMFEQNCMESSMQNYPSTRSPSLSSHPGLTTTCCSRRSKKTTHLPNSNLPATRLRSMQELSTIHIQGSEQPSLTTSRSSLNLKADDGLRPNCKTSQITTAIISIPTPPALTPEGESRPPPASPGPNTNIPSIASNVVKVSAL
# Cytochrome P450 1A2, sequence (P05177 whole entry): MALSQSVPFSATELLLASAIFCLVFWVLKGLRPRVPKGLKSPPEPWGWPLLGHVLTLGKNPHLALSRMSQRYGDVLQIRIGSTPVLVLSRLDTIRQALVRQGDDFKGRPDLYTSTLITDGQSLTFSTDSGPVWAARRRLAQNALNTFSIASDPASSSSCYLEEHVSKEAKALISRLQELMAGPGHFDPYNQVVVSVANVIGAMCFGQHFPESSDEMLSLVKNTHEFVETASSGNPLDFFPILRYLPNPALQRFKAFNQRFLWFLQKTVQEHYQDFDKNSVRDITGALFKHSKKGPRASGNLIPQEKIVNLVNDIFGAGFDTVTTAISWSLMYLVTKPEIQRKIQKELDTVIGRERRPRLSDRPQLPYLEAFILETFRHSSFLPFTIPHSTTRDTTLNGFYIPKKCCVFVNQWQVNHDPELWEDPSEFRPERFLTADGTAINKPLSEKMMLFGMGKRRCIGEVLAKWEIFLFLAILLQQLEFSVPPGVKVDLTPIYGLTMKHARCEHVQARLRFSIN
# CYP2D6, sequence (P10635 whole entry): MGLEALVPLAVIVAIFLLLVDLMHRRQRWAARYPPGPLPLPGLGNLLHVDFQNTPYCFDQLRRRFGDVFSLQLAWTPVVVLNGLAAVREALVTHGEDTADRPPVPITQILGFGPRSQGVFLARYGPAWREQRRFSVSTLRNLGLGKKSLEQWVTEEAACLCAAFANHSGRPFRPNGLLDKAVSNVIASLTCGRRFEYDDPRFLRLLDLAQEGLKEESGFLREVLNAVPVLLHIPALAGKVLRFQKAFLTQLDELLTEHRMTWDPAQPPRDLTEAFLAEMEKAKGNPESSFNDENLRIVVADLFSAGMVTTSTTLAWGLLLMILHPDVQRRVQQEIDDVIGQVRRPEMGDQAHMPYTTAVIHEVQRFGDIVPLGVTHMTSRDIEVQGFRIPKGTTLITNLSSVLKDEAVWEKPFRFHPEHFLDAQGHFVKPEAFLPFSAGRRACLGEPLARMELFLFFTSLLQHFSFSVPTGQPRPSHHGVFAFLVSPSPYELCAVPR
# Cytochrome P450 2D6, sequence (P10635 whole entry): as above
# Acetylcholinesterase (Homo sapiens), sequence (P22303 whole entry): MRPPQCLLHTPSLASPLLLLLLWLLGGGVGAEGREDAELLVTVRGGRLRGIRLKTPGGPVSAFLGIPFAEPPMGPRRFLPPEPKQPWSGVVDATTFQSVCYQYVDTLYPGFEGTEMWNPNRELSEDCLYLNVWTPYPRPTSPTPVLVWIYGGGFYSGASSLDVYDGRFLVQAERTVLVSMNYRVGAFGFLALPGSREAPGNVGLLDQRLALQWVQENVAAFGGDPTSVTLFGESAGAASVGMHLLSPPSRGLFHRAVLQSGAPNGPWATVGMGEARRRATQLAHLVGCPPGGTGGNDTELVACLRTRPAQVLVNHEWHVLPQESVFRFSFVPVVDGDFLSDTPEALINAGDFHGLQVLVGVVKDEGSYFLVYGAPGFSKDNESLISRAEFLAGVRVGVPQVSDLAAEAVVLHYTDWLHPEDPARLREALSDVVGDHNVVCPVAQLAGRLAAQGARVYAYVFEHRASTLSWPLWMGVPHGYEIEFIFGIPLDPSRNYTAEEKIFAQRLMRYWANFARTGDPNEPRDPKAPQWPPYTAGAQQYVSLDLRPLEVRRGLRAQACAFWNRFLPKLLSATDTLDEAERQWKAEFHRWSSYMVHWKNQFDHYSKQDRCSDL
# CYP2C9, sequence (P11712 whole entry): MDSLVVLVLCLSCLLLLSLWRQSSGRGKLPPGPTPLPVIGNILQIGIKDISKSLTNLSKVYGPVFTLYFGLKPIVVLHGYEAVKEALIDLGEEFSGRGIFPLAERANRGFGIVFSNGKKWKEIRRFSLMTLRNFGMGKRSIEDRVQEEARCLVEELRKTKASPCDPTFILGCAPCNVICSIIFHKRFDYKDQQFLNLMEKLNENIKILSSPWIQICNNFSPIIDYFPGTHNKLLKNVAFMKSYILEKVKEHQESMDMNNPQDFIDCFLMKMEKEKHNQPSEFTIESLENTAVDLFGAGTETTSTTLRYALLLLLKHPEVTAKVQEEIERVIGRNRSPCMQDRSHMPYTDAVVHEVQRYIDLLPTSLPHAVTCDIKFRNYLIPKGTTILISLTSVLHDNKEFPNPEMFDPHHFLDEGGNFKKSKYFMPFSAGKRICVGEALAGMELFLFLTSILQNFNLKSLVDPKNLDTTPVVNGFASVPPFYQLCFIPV
smiles,measurement,setting,value
COc1ccc2ncc(F)c(C[C@H](O)[C@H]3OC[C@H](NCc4cc5c(nn4)OCCS5)CO3)c2n1,IC50,DNA gyrase [1],15 µM
same,inhibition,[2],> 45%
same,IC50,Topoisomerase IV,3.5 µM
same,MIC50,Enterococcus faecalis,0.25 µg/mL
same,MIC90,Enterococcus faecalis,1 µg/mL
same,Survival,Staphylococcus aureus [3],>50%
same,MIC,Staphylococcus aureus [4],0.125 µg/mL
same,inhibition at 100 µM,Kv4.3 (KCND3),< 25%
same,IC50,THP-1,> 125 µM
same,IC50,Cytochrome P450 1A2,> 10 µM
same,inhibition at 100 µM,Cav1.2,< 25%
same,IC50,DNA gyrase [5],0.22 µM
same,inhibition,[6],> 45%
same,inhibition at 100 µM,hERG (KCNH2),< 25%
same,MIC50,Escherichia coli,> 64 µg/mL
same,Activity,[7],Dose-Dependent Effect
same,IC50,[8],202 µM
same,bioavailability,[9],49%
same,IC50,HepG2,> 125 µM
same,inhibition at 10 µM,CYP2C9,> 50%
same,inhibition at 10 µM,CYP2D6,> 50%
same,MIC50,Enterobacter cloacae,> 64 µg/mL
same,MIC50,Pseudomonas aeruginosa,> 64 µg/mL
same,Papp A→B,[10],5.68 ×10⁻⁶ cm/s
same,inhibition at 10 µM,CYP2B6,> 50%
same,Papp B→A,[11],81.2 ×10⁻⁶ cm/s
same,MIC,Staphylococcus aureus [12],0.25 µg/mL
same,MIC,Staphylococcus aureus [13],0.125 µg/mL
same,IC50,Cytochrome P450 2D6,> 10 µM
same,IC50,Cytochrome P450 2C19,> 10 µM
same,MIC50,Klebsiella pneumoniae,> 64 µg/mL
same,Survival,Staphylococcus aureus [14],100%
same,solubility kinetic,[15],61.4 µM

# Source: ChEMBL document CHEMBL4837261, “Optimization of TopoIV Potency, ADMET Properties, and hERG Inhibition of 5-Amino-1,3-dioxane-Linked Novel Bacterial Topoisomerase Inhibitors: Identification of a Lead with In Vivo Efficacy against MRSA” (J Med Chem, 2021)
